Screening results (PubChem)
The list is not random: actives were taken first. Their share in the collection is about 2.5%.
MEKK3 PB1 HTS = MEKK3-MEK5 PB1 interaction, increase or decrease; 1.4% of 290,000 active; Q99759; bead-based flow cytometry, Alexa488-MEK5 binding to MEKK3; actives lie on both sides; 0 = blocked by unlabeled MEK5, 100 = vehicle; binding response (% of control), % at 10 µM;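 active means binding response more than 3 SD above or below the average of its plate-row segment, actives on both sides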;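 further: Alexa488 bead fluorescence after subtracting the streptavidin-only scavenger bead signal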
MEKK2mut PB1 HTS = signal of MEK5 binding to mutant human MEKK2 PB1 domain; 0.35% of 290,000 active; bead flow cytometry, Alexa488-MEK5 binding to MEKK2 mutant; percent response, % at 10 µM; in the data active means percent response above about 24%, passing the limit was not always enough
MEKK2 WT-MEK5 = raises or lowers MEK5 binding to wildtype human MEKK2 PB1 domain; binding response (% of control), % at 10 µM; 1.1% of 290,000 active; AID 1531; bead flow cytometry, Alexa488-MEK5 binding to MEKK2 WT; actives lie on both sides; in the data active means binding response below about 67% or above about 130%
Rce1 inh = blocks yeast Ras-converting enzyme; Q03530; yeast membranes, quenched prenylated peptide cleavage fluorescence; calls only; 0.27% of 290,000 active; AID 2563;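 active means fall in fluorescence gain of 50% or more versus controls, with final raw signal at or below 3038400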;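 further: plate controls were neutral control wells for no effect and wells lacking membranes for full effect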
Target sequence (Q03530 whole entry, looked up): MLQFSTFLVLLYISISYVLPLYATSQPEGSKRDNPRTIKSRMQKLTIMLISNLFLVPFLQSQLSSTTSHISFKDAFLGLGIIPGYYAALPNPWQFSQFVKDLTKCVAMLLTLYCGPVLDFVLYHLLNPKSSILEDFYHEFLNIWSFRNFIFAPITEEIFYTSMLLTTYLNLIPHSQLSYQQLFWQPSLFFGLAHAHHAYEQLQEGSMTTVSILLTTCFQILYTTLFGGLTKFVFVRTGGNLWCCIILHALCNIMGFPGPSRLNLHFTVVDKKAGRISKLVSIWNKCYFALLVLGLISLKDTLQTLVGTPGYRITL
UCH37 DUB inh = blocks the human deubiquitinase UCH37. AID 588478. purified proteasome/UCH37, Ub-AMC cleavage fluorescence. 0.33% of 330,000 active. inhibition, % (no concentration beside the values);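 active means mean inhibition over replicate wells above about 20%, limit read from the data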;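 further: 0% = compound-free wells with enzyme and 100% = wells lacking proteasome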
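Material: human UCH37 enzyme supplied as purified proteasome complex / Amount: 0.15 nM proteasome as dispensed / Buffer or medium: pH 7.4 Tris-HCl (50 mM) with ovalbumin, ATP-MgCl2, DTT / Times: preincubation 30 min, reaction 25 min, room temperature / Technique: AMC fluorescence from Ub-AMC cleavage, excitation 355 nm, emission 460 nm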
T cell HTS = T cell immune modulation candidate. 0.068% of 330,000 active. AID 2052. 2C CD8+ T cell-vesicle binding, flow cytometry; stronger effect = lower value. response (vesicle binding), % at 7 µM;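 active means response, share of CD8 T cells binding vesicles, and their 90th percentile fluorescence all below set limits, cut at about 80% in these data, passing the limit was not always enough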;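 further: values below 100% mean blocked vesicle binding to the CD8+ T cells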
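Read-out – percent CD8+ FL2 mean versus row control · System – murine 2C transgenic CD8+ T lymphocytes · Times – 1.5 h cell–vesicle binding at 37 °C, then 20 min icy labelling · Control set – naked vesicles low, QL9 vesicles with vehicle high · Detection – cytometric PE anti-B7-1 and Alexa647 anti-CD8 signals after 1% paraformaldehyde fixation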
MEKK2wt confirm = raises or lowers MEK5 binding to wildtype human MEKK2, retest; 2.4% of 5,900 active; shares compounds with MEKK3 PB1 HTS; bead flow cytometry, Alexa488-MEK5 binding to MEKK2 WT; actives lie on both sides; binding response (% of control), % at 10 µM; AID 1892; in the data active means binding response below about 16% or above about 210%; inactive means in between
MEKK2mut confirm = signal of MEK5 binding to mutant human MEKK2, retest. 2% of 5,900 active. AID 1893. percent response, % at 10 µM. shares compounds with MEKK3 PB1 HTS. bead flow cytometry, Alexa488-MEK5 binding to MEKK2 mutant; in the data active means percent response mostly above about 71%, no sharp cut-off; inactive means mostly below about 38%;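 further: higher means compound restores mutant binding toward wildtype level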
MEKK3-MEK5 inh = confirmation of inhibitors of MEK5 binding to human MEKK3; 1.8% of 5,900 active; shares compounds with MEKK3 PB1 HTS; bead flow cytometry, Alexa488-MEK5 binding to MEKK3; stronger effect = lower value; binding response (% of control), % at 10 µM;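 active means binding response below 72% of control, or above a set upper limit, though filed actives all read lower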;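 further: 100% = DMSO only wells and 0% = binding blocked by excess unlabeled MEK5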
Active calls of the source: *; i = inactive; nt = no result given; ! = repeats disagree; [ ] = another dose, or the depositor's remark.

SMILES | MEKK3 PB1 HTS | MEKK2mut PB1 HTS | MEKK2 WT-MEK5 | Rce1 inh | UCH37 DUB inh | T cell HTS | MEKK2wt confirm | MEKK2mut confirm | MEKK3-MEK5 inh
Cc1nc(C)c(C(=O)Nc2cccc(Cl)c2)o1 | 77.0*[inhibitor] | -6.0 | 84.0 | i | 2.7 | 402.5 | 103.0 | 4.0 | 101.0
CCN(CC)CCNC(=O)c1ccc(NC(=O)c2cn(-c3ccccc3)nc2-c2cccs2)cc1 | 107.0 | 49.0 | 212.0* | i | 4.7 | 211.0 | 212.0* | 53.0 | 108.0
N#CC1=C(N)Oc2n[nH]c(-c3ccccc3)c2C1c1cccnc1 (stereo not drawn) | 97.0 | -4.0 | 96.0 | i | 2.2 | 285.3 | nt | nt | nt
C#CCOc1ccccc1C=NNC(=O)c1ccccc1OCc1ccccc1 | nt | nt | nt | nt | 7.4 | nt | nt | nt | nt
Clc1ccccc1OCc1nn[nH]n1 | 131.0* | 27.0 | 118.0 | i | 2.7 | 486.3 | 107.0 | 2.0 | 103.0
CCOc1cc(C=NNC(=O)CSc2nncn2C)ccc1OCC(N)=O | nt | nt | nt | nt | 5.5 | nt | nt | nt | nt
CC1CN(C(=O)c2cc3ccccc3oc2=O)CC(C)O1 (stereo not drawn) | 82.0*[inhibitor] | -8.0 | 96.0 | i | 2.5 | 160.7 | 101.0 | -2.0 | 99.0
Cc1ccc(C)c2[nH]c(=O)c(CN(CCN3CCCC3)C(=O)Nc3cccc(Cl)c3)cc12 | 110.0 | 41.0* | 153.0* | i | 5.5 | 128.7 | 154.0 | 35.0 | 103.0
COC(=O)c1nn(-c2ccccc2)c(Cl)c1C=NOC(=O)c1ccc(Cl)c(Cl)c1 | nt | nt | nt | nt | 2.0 | nt | nt | nt | nt
COc1ccc(/C=C2\Sc3ccc(C(=O)N4CCc5ccccc5C4)cc3N(C)C2=O)cc1 | 130.0* | 0.0 | 102.0 | i | nt | 313.5 | 94.0 | -7.0 | 93.0
O=C(COC(=O)C1CCC(=O)N1)Nc1ccccc1Br (stereo not drawn) | 128.0* | -2.0 | 109.0 | i | 5.1 | 226.8 | 102.0 | -3.0 | 102.0
Cc1ccc(C(=O)NN=C/C=C/c2ccccc2)cc1 | nt | nt | nt | nt | 4.9 | nt | nt | nt | nt
CC(=NNC(=O)c1nnn(-c2nonc2N)c1CN1CCCCCC1)c1ccc(Br)cc1 | nt | nt | nt | nt | 2.0 | nt | nt | nt | nt
CCN(CC)c1ccc(C=NNC(=O)c2cccc3cc[nH]c23)cc1 | nt | nt | nt | nt | -202.1 | nt | nt | nt | nt
S=C(NCc1ccccc1)NN=Cc1cccs1 | nt | nt | nt | nt | 5.6 | nt | nt | nt | nt
COc1ccc(C(=O)NNC(=O)c2ccc(C(C)(C)C)cc2)cc1 | 1.0*[inhibitor] | -46.0 | 2.0*[inhibitor] | i | 0.7 | 380.5 | 102.0 | -1.0 | 101.0
CC(/C=C/c1ccccc1)=NNC(=O)c1nc2nc(C)cc(C)n2n1 | nt | nt | nt | nt | -26.1 | nt | nt | nt | nt
COc1cc(Cl)c(C)cc1NC(=O)c1cc(S(=O)(=O)N(C)C)ccc1N1CCCC1 | 148.0* | 1.0 | 104.0 | i | 0.8 | 553.3 | 102.0 | -2.0 | 103.0
CCOC(=O)C1=C(C)Nc2nc3ccccc3n2C1c1ccc(O)cc1 (stereo not drawn) | 100.0 | 6.0 | 98.0 | i | -7.0 | 111.2 | nt | nt | nt
O=C(Nc1ccc(Cl)c(Cl)c1)ON=Cc1ccncc1 | nt | nt | nt | nt | 0.3 | nt | nt | nt | nt
O=C(O)COc1ccccc1C=NNC(=O)c1cc(-c2ccc(F)cc2)nc2ccccc12 | nt | nt | nt | nt | 6.9 | nt | nt | nt | nt
CN(C)c1ccc(/C=C/c2ccc3c4ccccc4ccc3[n+]2-c2ccccc2)cc1 | 18.0*[inhibitor] | -33.0 | 41.0* | nt | -3.9 | nt | 138.0 | 56.0 | 81.0
CCc1cc2ccc(OC)cc2nc1SCC(=O)Nc1cc(C)on1 | 123.0* | 5.0 | 117.0 | i | 4.3 | 246.1 | 98.0 | -1.0 | 103.0
Cc1noc(C)c1CSc1ncnc2sc3c(c12)CCC3 | 133.0* | 3.0 | 104.0 | i | nt | nt | 97.0 | -6.0 | 98.0
